Measurements reported in ChEMBL document CHEMBL1124340, “Acyclic analogues of 3'-azido-3'-deoxythymidine as potential antiviral agents. Nucleoside synthesis by Michael addition” (J Med Chem, 1989).
Calls of active or inactive are those of the source. No cut-off for these calls is given here.

What was measured:
Vero [1] = experiment: In vitro inhibitory activity against HSV-2 in vero cells of african green monkey at concentration 100 uM; Inactive; assay type: functional, cell-based; details: Chlorocebus sabaeus
Vero [2] = experiment: In vitro inhibitory activity against HSV-1 in vero cells of african green monkey at concentration 100 uM; Inactive; assay type: functional, cell-based; details: Chlorocebus sabaeus
[3] = Toxicity in Vero (African green monkey) cells at concentration 100 uM; compound found nontoxic; details: chlorocebus aethiops, in vitro
[4] = Toxicity in Vero (African green monkey) cells at concentration 100 uM; compound was found nontoxic; details: chlorocebus aethiops, in vitro
Vero [5] = experiment: In vitro inhibitory activity against HSV-1 in vero cells in african green monkey at concentration 100 uM; IA is inactive.; assay type: functional, cell-based; details: Chlorocebus sabaeus
Vero [6] = experiment: In vitro inhibitory activity against HSV-2 in vero cells of african green monkey at concentration 100 uM; IA is inactive.; assay type: functional, cell-based; details: Chlorocebus sabaeus
Homo sapiens = species: Homo sapiens; experiment: In vitro inhibitory activity against HIV-1 in human peripheral blood mononuclear cells at concentration 100 uM; Inactive; assay type: functional
Outline: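 Mitogen-stimulated PBM cells, three days old (10⁶ cells/mL), came from hepatitis- and HIV-1-seronegative donors. They were infected with HIV-1 strain LAV at about 100 TCID₅₀/mL. Compounds were added about 45 min post-infection and tested up to 100 μM. On day 5 the supernatant was clarified, virus pelleted, and reverse transcriptase activity measured. Cells came from three donors.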

Vero [7] = experiment: In vitro inhibitory activity against HSV-2 in vero cells in african green monkey at concentration 100 uM; Inactive; assay type: functional, cell-based; details: Chlorocebus sabaeus
Vero [8] = experiment: In vitro inhibitory activity against HSV-2 in Vero (African green monkey) cells at concentration 100 uM; Inactive; details: Chlorocebus sabaeus
[9] = Toxicity in Vero (African green monkey) cells at concentration 100 uM; compound found nontoxic; details: chlorocebus aethiops, in vitro; remark: listed apart in the source
Vero [10] = experiment: In vitro inhibitory activity against HSV-1 in Vero (African green monkey) cells at concentration 100 uM; Inactive; details: Chlorocebus sabaeus
Vero [11] = experiment: In vitro inhibitory activity against HSV-1 in vero cells in african green monkey at concentration 100 uM; Inactive; assay type: functional, cell-based; details: Chlorocebus sabaeus

SMILES | Activity (Vero [1]) | Activity (Vero [2]) | Toxicity [3] | Toxicity [4] | Activity (Vero [5]) | Activity (Vero [6]) | Activity (Homo sapiens) | Activity (Vero [7]) | Activity (Vero [8]) | Toxicity [9] | Activity (Vero [10]) | Activity (Vero [11])
COC(=O)/C=C/n1cc(C)c(=O)[nH]c1=O | inactive | inactive | Non-toxic |  |  |  |  |  |  |  |  | 
Cc1cn(C(CCO)SCCO)c(=O)[nH]c1=O (stereo not drawn) |  |  |  | Non-toxic | No activity | No activity | inactive |  |  |  |  | 
COC(=O)COC(CC(=O)OC)n1cc(C)c(=O)[nH]c1=O (stereo not drawn) |  |  |  |  |  |  | inactive | inactive | inactive | Non-toxic | inactive | inactive
COC(=O)CC(SCCO)n1cc(C)c(=O)[nH]c1=O (stereo not drawn) | inactive | inactive | Non-toxic |  |  |  |  |  |  |  |  | 
Cc1cn(C(CCN=[N+]=[N-])OCCO)c(=O)[nH]c1=O (stereo not drawn) |  |  |  |  |  |  | inactive | inactive | inactive | Non-toxic | inactive | inactive
Cc1cn(C(CCO)OCCO)c(=O)[nH]c1=O (stereo not drawn) |  |  |  |  |  |  | inactive | inactive | inactive | Non-toxic | inactive | inactive
